In the library only some 3.1% were active in any assay of this set; here they are far more common.
Cneo AK release: Cryptococcus neoformans lysis via adenylate kinase release; C. neoformans lysis, adenylate kinase release luminescence, 4 h; normalised: neutral wells 0, clomiphene wells 100; lysis activity, % at 15 µM; 0.2% of 360,000 active;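 active = mean lysis activity across replicates of at least 80%, whatever share of replicates individually reach that level; inactive = mean lysis activity below 80%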
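Signal: Adenylate kinase release luminescence | Assay system: Log-phase Cryptococcus neoformans yeast cells | Input: Cells at 5 × 10^6 per mL | Buffer or medium: Fresh YPD growth medium | Compound: Single dose | Schedule: Static 4 h at 37 °C with compound, 1 h detection | Controls: Clomiphene | Read-out: Luminescence rise reflecting yeast cell lysis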
F508del corr: CFTR F508del correction in bronchial cells | AID 720511 | activity (quench increase), % at 7.58 µM | CFBE cells, YFP halide quenching; stimulated with forskolin plus potentiator P3; % fluorescence drop versus neutral controls | 0.36% of 350,000 active;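 active = mean added fluorescence quench of at least 8% versus neutral control, with both replicates also reaching 8%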;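 also: cells transiently co-express mutant CFTR-F508del with the halide-sensitive YFP; corrector assay measuring rescue of mutant channel to the surface after 24 h compound exposure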
Ecoli rRNA inh: inhibits bacterial ribosomal RNA function over humanized ribosomes; AID 720706; GFP signal change (wild-type ribosome), % (concentration not given with the values); 1.6% of 350,000 active; E. coli WT GFP vs humanized-ribosome RFP mutants, fluorescence, 24 h; stronger effect = lower value; DMSO median 0, no signal -100;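 active = significant combined selectivity score with lowered wild-type GFP, culture density cut under 30%, mutant RFP and density less affected; inactive = any of these conditions unmet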
GSIS activator: GLuc luminescence reporter in INS-1E cells, primary screen for activators of glucose-dependent secretion of insulin. 0.61% of 370,000 active. AID 743287. activation, % at 16.6 µM. INS-1E GLuc reporter insulin secretion, 2-3 h;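 active = lowest replicate activation of at least 40%, so every replicate reaches that level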;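 also: 0% = median of neutral control wells and 100% = median of IBMX positive control wells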
Env fusion inh: inhibitors of HIV Env-mediated cell fusion; 1.1% of 360,000 active; HeLa-JRFL Env/CEM21 cell fusion, luciferase; AID 651610; inhibition, % at 12.3 µM;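 active = mean replicate inhibition score of at least 50 and every replicate individually at or above 50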;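 also: 0% = plate neutral controls and 100% = maraviroc near 300 nM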
miR-122 sensor: miR-122 inhibition in Huh7 cells; Huh7 miR-122 Renilla luciferase sensor, 48 h; neutral wells = 0, positive control = 100; activation (reporter increase), % at 12.5 µM; 0.3% of 340,000 active;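 active = mean replicate activation score at least 90 and every replicate individually at or above 90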;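 also: higher luciferase means less miR-122 activity so hits act as miR-122 inhibitors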
The depositor's hits bear a star; nt = no result shown; + = active, no number; [ ] = another dose, or the depositor's remark.

SMILES	Cneo AK release	F508del corr	Ecoli rRNA inh	GSIS activator	Env fusion inh	miR-122 sensor
C[C@@H]1CN([C@H](C)CO)C(=O)c2cc(NS(=O)(=O)c3cccs3)ccc2O[C@H]1CN(C)C(=O)Nc1ccc2c(c1)OCO2	-3	0	-1	4	nt	-3[16.7 µM]
COc1ccc(/C=C/c2c(-c3ccc(OC)cc3)oc3ccc(-c4ccc(OC)cc4)cc23)cc1	1	1	8	4	8	4
O=C(Nc1ccc(C(F)(F)F)cc1)N1C[C@@H]2N[C@H](C1)C2c1ccc(/C=C/c2ccccc2)cc1 (some centres undefined)	nt	-3	-59	+	nt	nt
C[C@@H]1CN([C@H](C)CO)C(=O)c2c(c3ccccc3n2C)-c2ccccc2CO[C@@H]1CN(C)Cc1cccnc1	-3	1	-1	-3	-37[16.7 µM]	nt
Cc1ccc(NC(=O)CCC(=O)NNC(=O)COc2ccccc2)c(C)c1	nt	nt	nt	nt	-6	nt
COc1ccc(NC(=O)Nc2cccc3c2O[C@H](CN(C)S(=O)(=O)c2ccc(Cl)cc2)[C@H](C)CN([C@@H](C)CO)C3=O)cc1	-8	-2	-23*	3	-14[16.7 µM]	3[16.7 µM]
O=C(Cn1nc(C(F)F)cc1C(F)F)NNC(=S)Nc1ccc([N+](=O)[O-])cc1	nt	-1	-18*	-15	20	nt
COc1ccc(NC(=O)N[C@H]2CC[C@@H](CCn3cc(-c4ccc(OC)cc4)nn3)O[C@@H]2CO)cc1	-4	0	-4	-7	-4[16.7 µM]	nt
N#Cc1cccc(-c2ccc3c(c2)[C@H]2[C@H](CCN2C(=O)C2CCCCC2)[C@@H](CO)N3)c1	-8	4	-35	-6	nt	5[16.7 µM]
C#CCNC(=O)C[C@@H]1C[C@@]2(C(=O)OC)CCCCC=C2N(CCc2ccc(OC)c(OC)c2)C1=O	nt	3	-7	-3	8	nt
COc1cc2c(cc1OC)CN(C(=O)[C@H]1[C@@H]3C(=O)O[C@@H](c4ccccc4)[C@@H](c4ccccc4)N3[C@@H](c3ccccc3OCCO)[C@]13C(=O)Nc1ccc(C#CC4(O)CCCCCC4)cc13)CC2	15	2	nt	nt	8[16.7 µM]	nt
COc1cccc(S(=O)(=O)Nc2ccc3c(c2)[C@H]2C[C@H](CC(=O)NCc4ccccc4F)O[C@@H](CO)[C@H]2O3)c1	95*	-1	2	3	7[16.7 µM]	8[16.7 µM]
COC(=O)c1ccc(Nc2nnc(-c3ccc(C)c(S(=O)(=O)NCC4CCCO4)c3)c3ccccc23)cc1 (centres undefined)	1	nt	nt	4	-14	250*
CC(=O)Nc1ccc(C(=O)CSc2nnc(-c3ccccc3F)n2CCc2ccccc2)cc1	nt	-2	-35*	-8	15	nt
C/C(N)=C(/C#N)C(=O)CSc1nc2ccccc2c(=O)n1Cc1ccc(C)cc1	nt	0	-3	2	15	2
C[C@H]1CN([C@@H](C)CO)C(=O)c2cc(NS(C)(=O)=O)ccc2O[C@@H]1CN(C)Cc1ccc(Cl)c(Cl)c1	-4	0	-6	-16	62*[16.7 µM]	-8[16.7 µM]
c1cn2cc(-c3ccc(CN4CCOCC4)cc3)ccc2n1	-1	-3	7	55*	-3	-2
Cc1noc(C)c1NC(=O)N(C)C[C@@H]1Oc2ccc(NC(=O)Nc3cccc4ccccc34)cc2CC(=O)N([C@H](C)CO)C[C@H]1C	-2	-1	1	7	25[16.7 µM]	3[16.7 µM]
COc1ccc(NC(=O)N(C)C[C@H]2Oc3ccc(NC(=O)Nc4ccc5c(c4)OCO5)cc3C(=O)N([C@@H](C)CO)C[C@@H]2C)cc1	-1	1	7	18	nt	0[16.7 µM]
COc1cc(/C=C2\COC/C(=C\c3cc(OC)c(OC)c(OC)c3)C2=O)cc(OC)c1OC	nt	-1	-9	nt	110*	nt
Cc1cc(=O)[nH]c(SCc2cn3ccccc3n2)n1	nt	0	6	73*	-15	-3
C[C@@H]1CCCCO[C@@H](CN(C)S(=O)(=O)c2ccc(F)cc2)[C@@H](C)CN([C@@H](C)CO)C(=O)c2cc(NS(=O)(=O)c3cn(C)cn3)ccc2O1	5	-3	-1	12	-38[16.7 µM]	3[16.7 µM]
COc1ccc(/C=C/c2c(-c3ccc(OC)cc3)oc3ccccc23)cc1	1	2	2	1	56*	3
Cc1ccc(-n2nnnc2SCC(=O)Nc2ncc(Cc3ccccc3Cl)s2)cc1	0	nt	nt	156*	nt	2
CN1c2ccc(-c3ccc(C#N)cc3)cc2[C@H]2[C@H](CCN2S(=O)(=O)c2cccc(F)c2)[C@H]1CO	-7	15*	0	-4	nt	16[16.7 µM]
SMILES	Cneo AK release	F508del corr	Ecoli rRNA inh	GSIS activator	Env fusion inh	miR-122 sensor
Cc1cc(NCc2ccccn2)n2ncc(-c3ccc(Cl)cc3)c2n1	-1	0	16	nt	-42	-17
COc1ccc(CN(C)C[C@H]2OCCCC[C@H](C)Oc3ccc(NC(=O)Nc4ccc(C(F)(F)F)cc4)cc3C(=O)N([C@H](C)CO)C[C@H]2C)cc1	0	8.7*	6	-3	31[16.7 µM]	-28[16.7 µM]
COc1ccc(-c2cc(C(=O)N(C)Cc3cccc(OC)c3OC)c3ccccc3n2)cc1OC	-3	3	-28*	36	20	26
COCCN(C(=O)CCC(=O)Nc1cc(C)on1)C(C(=O)NC1CCCC1)c1ccccc1C (centres undefined)	nt	0	6	14	-20	nt
CCOC(=O)c1sc2ncn(/N=C/c3cccnc3)c(=O)c2c1C	1	nt	nt	52*	nt	-8
CC(C)CC(=NNC(=O)c1ccncc1)c1cc(Cl)ccc1O	-1	16*	-60	1	33	-8
O=C(c1cccc(F)c1)N1C[C@@H]2[C@H](c3ccccc31)[C@H](CO)N2C(=O)c1cccc(F)c1	0	0	-3	3	nt	10[16.7 µM]
CCSC1=C(C#N)C(c2ccc(Cl)cc2)C2=C(CCCC2=O)N1 (centres undefined)	-1	nt	nt	nt	58*	10
COCC#Cc1ccc(CC[C@H]2O[C@H]3CC[C@@H](CO)O[C@H]3C[C@@H]2n2cc(C3(O)CCCC3)nn2)cc1	nt	-1	nt	nt	nt	nt
CC(=O)N1[C@H](CN(C)C(=O)C2CCC2)[C@@H](c2ccccc2)[C@@H]1CO	-1	-3	1	3	nt	21[16.7 µM]
O=S(=O)(c1ccccc1)N1C[C@H]2[C@@H](c3ccccc31)[C@@H](CO)N2Cc1ccc2c(c1)OCO2	-3	2	-17	3	nt	140*[16.7 µM]
COc1ccc(CC(=O)N2CCCC(C)C2)cc1 (centres undefined)	0	nt	nt	nt	-26	1
O=C(C[C@@H]1C[C@@H]2c3cc(NS(=O)(=O)c4ccc(F)cc4)ccc3O[C@@H]2[C@H](CO)O1)NCc1ccncc1	5	-3	2	-9	nt	2[16.7 µM]
CCCNC(=O)C[C@H]1C[C@H]2c3cc(N(C)C)ccc3O[C@H]2[C@H](CO)O1	nt	5	1	3	nt	nt
O=C(Cc1cccc(NC(=O)C2CCN(C(=O)C3CCCC3)CC2)c1)Nc1cccc(C(=O)N2CCCC2)c1	5	0	-21*	-10	14	-2
Cc1ccc(S(=O)(=O)Nc2cc(C)c(O)c(S(=O)(=O)c3ccc(C)cc3)c2)cc1	nt	nt	-26	-13	-18	140*
COc1cc(CNc2ncc(-c3ccc(Br)cc3)n2C)cc(OC)c1OC	2	2	-19*	-13	4	nt
